Source: ChEMBL document CHEMBL3108767, “Thioester Bonds of Thiocoraline Can Be Replaced with NMe-Amide Bridges without Affecting Its DNA-Binding Properties” (ACS Med Chem Lett, 2014)
The source made the active and inactive calls. The rule behind the calls is not given here.

Experiments:
[1] = Binding affinity to 3'-end [alpha32P]dATP labeled tyrT plasmid DNA (unknown origin) assessed as change in band shift at 10 to 50 uM
Summary of the method: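 tyrT DNA fragment incubated with ligand; a control lane received the solvent conditions alone. Samples were run on a native gel, and binding was scored as DNA bands that migrated more slowly than the control.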

DNA = test: Binding affinity to [alpha-32P]dATP labeled HexA DNA (unknown origin) at 0.1 to 500 uM by DNase 1 footprinting assay
[2] = Binding affinity to [alpha-32P]dATP labeled MS2 DNA (unknown origin) at 0.1 to 500 uM by DNase 1 footprinting assay
Summary of the method: (§1)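 Each radiolabeled fragment (MS2, HexA or HexB) incubated with ligand at 14 concentrations from 500 down to 0.1 μM, then cleaved with DNase I. Gel tracks compared with GA purine markers and solvent-only DNA to find regions of attenuated cleavage as footprints.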

[3] = Binding affinity to [alpha-32P]dATP labeled HexB DNA (unknown origin) at 0.1 to 500 uM by DNase 1 footprinting assay; summary of the method: as §1
[4] = Binding affinity to CGTACG HexB DNA (unknown origin) by DNase 1 footprinting assay
Summary of the method: (§2)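 Radiolabeled MS2, HexA or HexB DNA fragments incubated with ligand at 14 concentrations (500, 400, 300, 200, 100, 80, 60, 40, 20, 10, 5, 1, 0.5, 0.1 μM), then digested with DNase I. Products resolved on gels alongside GA purine markers and solvent-only DNA controls. C50 is the ligand concentration that reduced footprint band intensity by 50%.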

[5] = Binding affinity to fluorophore labeled FAM-ACATCT-dabcyl (unknown origin) assessed as change in melting temperature at 100 uM by fluorescence assay
Summary of the method: (§3)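 Duplexes made from fluorescently labeled oligonucleotides, each carrying the site of interest at its center. Melting run at 0.25 μM duplex DNA in 10 mM sodium phosphate pH 7.4 with 100 mM NaCl. Relative fluorescence was followed against temperature and normalized to the same initial value. First derivatives of the melting profiles were used to read transitions.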

[6] = Binding affinity to ATGGAT MS2 DNA (unknown origin) by DNase 1 footprinting assay; summary of the method: as §2
[7] = Binding affinity to TATATA HexB DNA (unknown origin) by DNase 1 footprinting assay; summary of the method: as §2
[8] = Binding affinity to CTCGAG HexB DNA (unknown origin) by DNase 1 footprinting assay; summary of the method: as §2
[9] = Binding affinity to fluorophore labeled FAM-CACGTG-dabcyl (unknown origin) assessed as change in melting temperature at 100 uM by fluorescence assay; summary of the method: as §3
[10] = Binding affinity to fluorophore labeled FAM-ACATGT-dabcyl (unknown origin) assessed as change in melting temperature at 100 uM by fluorescence assay; summary of the method: as §3
[11] = Binding affinity to fluorophore labeled FAM-AATATT-dabcyl (unknown origin) assessed as change in melting temperature at 100 uM by fluorescence assay; summary of the method: as §3
[12] = Binding affinity to fluorophore labeled FAM-GTGCAC-dabcyl (unknown origin) assessed as change in melting temperature at 100 uM by fluorescence assay; summary of the method: as §3
[13] = Binding affinity to CGCGAT HexB DNA (unknown origin) by DNase 1 footprinting assay; summary of the method: as §2
[14] = Binding affinity to ACGACT MS2 DNA (unknown origin) by DNase 1 footprinting assay; summary of the method: as §2
[15] = Binding affinity to GACGTA MS2 DNA (unknown origin) by DNase 1 footprinting assay; summary of the method: as §2
[16] = Binding affinity to GGATAG MS2 DNA (unknown origin) by DNase 1 footprinting assay; summary of the method: as §2

Activity [1]	Activity (DNA)	Activity [2]	Activity [3]	SMILES	C50 [4] [µM]	ΔTm [5] [°C]	C50 [6] [µM]	C50 [7] [µM]	C50 [8] [µM]	ΔTm [9] [°C]	ΔTm [10] [°C]	ΔTm [11] [°C]	ΔTm [12] [°C]	C50 [13] [µM]	C50 [14] [µM]	C50 [15] [µM]	C50 [16] [µM]
inactive	–	–	–	COCCOCCOCC(=O)NC[C@H]1C(=O)N(C)C[C@@H](NC(=O)c2nc3ccccc3cc2O)C(=O)NCC(=O)N(C)[C@H]2CSSC[C@@H](C(=O)N1C)N(C)C(=O)CNC(=O)[C@H](NC(=O)c1nc3ccccc3cc1O)CN(C)C(=O)[C@H](CNC(=O)COCCOCCOC)N(C)C2=O	–	–	–	–	–	–	–	–	–	–	–	–	–
Active	Active	Active	Active	CS[C@H]1SC[C@H]2C(=O)N(C)[C@@H](C(C)C)C(=O)OC[C@@H](NC(=O)c3cnc4ccccc4n3)C(=O)N[C@@H](C)C(=O)N(C)[C@@H]1C(=O)N(C)[C@@H](C(C)C)C(=O)OC[C@@H](NC(=O)c1cnc3ccccc3n1)C(=O)N[C@@H](C)C(=O)N2C	–	–	–	–	–	–	–	–	–	–	–	–	–

SMILES	Activity [1]	Activity (DNA)	Activity [2]	Activity [3]	C50 [4] [µM]	ΔTm [5] [°C]	C50 [6] [µM]	C50 [7] [µM]	C50 [8] [µM]	ΔTm [9] [°C]	ΔTm [10] [°C]	ΔTm [11] [°C]	ΔTm [12] [°C]	C50 [13] [µM]	C50 [14] [µM]	C50 [15] [µM]	C50 [16] [µM]
CSC[C@H]1C(=O)N(C)C[C@@H](NC(=O)c2nc3ccccc3cc2O)C(=O)NCC(=O)N(C)[C@H]2CSSC[C@@H](C(=O)N1C)N(C)C(=O)CNC(=O)[C@H](NC(=O)c1nc3ccccc3cc1O)CN(C)C(=O)[C@H](CSC)N(C)C2=O	Active	–	–	–	13	2.2	110	28	17	7.6	4.5	1.4	0.7	22	102	95	131
